System: U2OS
Assay: Multiplex assay against U2OS
Format: toxicity, cell-based
Details: human
Procedure, shortened: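 Imaging took place on a CQ1 microscope at 37°C and 5% CO2 once compound had been added to live cells stained at seeding with Hoechst33342, BioTracker Green Microtubule Cytoskeleton Dye, MitoTracker Red and Annexin V Alexa Fluor 680. CellPathfinder machine-learning gating classed cells as Hoechst high-intensity objects or normal cells, classed normal cells as having healthy, pyknosed or fragmented nuclei, and classed pyknosed cells as mitotic or apoptotic. Tubulin, mitochondrial-mass and membrane-permeability phenotypes are per cents of the healthy-nucleus cells.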

[1] = 12 h, 1 µM, compound concentration 1 uM, replicate 1
[2] = 12 h, 1 µM, compound concentration 1 uM, replicate 2
[3] = 12 h, 10 µM, compound concentration 10 uM, replicate 1
[4] = 12 h, 10 µM, compound concentration 10 uM, replicate 2
[5] = 24 h, 1 µM, compound concentration 1 uM, replicate 1
[6] = 24 h, 1 µM, compound concentration 1 uM, replicate 2
[7] = 24 h, 10 µM, compound concentration 10 uM, replicate 1
[8] = 24 h, 10 µM, compound concentration 10 uM, replicate 2
[9] = 48 h, 1 µM, compound concentration 1 uM, replicate 1
[10] = 48 h, 1 µM, compound concentration 1 uM, replicate 2
[11] = 48 h, 10 µM, compound concentration 10 uM, replicate 1
[12] = 48 h, 10 µM, compound concentration 10 uM, replicate 2

## CNc1cc(Oc2cc(C(=O)Nc3cc(N4CCN(C)CC4)cc(C(F)(F)F)c3)ccc2C)ncn1
[1]
  Population Apoptotic (%): 32%
  Population Healthy Nuclei (%): 59%
  Population Hoechst High Intensity Objects (%): 11%
  Population Membrane Permeable-Phenotype (%): 4%
  Population Mitochondria Different-Phenotype (%): 68%
  Population Mitotic Cells (%): 67%
  Population Normal (%): 88%
  Population Pyknosed Nuclei (%): 30%
  Population Tubulin-Different-Phenotype (%): 60%
  Total Cell Count: 176
[2]
  Population Apoptotic (%): 54%
  Population Fragmented Nuclei (%): 10%
  Population Healthy Nuclei (%): 73%
  Population Hoechst High Intensity Objects (%): 2%
  Population Membrane Permeable-Phenotype (%): 10%
  Population Mitochondria Different-Phenotype (%): 60%
  Population Mitotic Cells (%): 45%
  Population Normal (%): 97%
  Population Pyknosed Nuclei (%): 16%
  Population Tubulin-Different-Phenotype (%): 52%
  Total Cell Count: 56
[3]
  Population Apoptotic (%): 90%
  Population Fragmented Nuclei (%): 40%
  Population Healthy Nuclei (%): 10%
  Population Hoechst High Intensity Objects (%): 6%
  Population Membrane Permeable-Phenotype (%): 100%
  Population Mitochondria Different-Phenotype (%): 100%
  Population Mitotic Cells (%): 9%
  Population Normal (%): 93%
  Population Pyknosed Nuclei (%): 48%
  Population Tubulin-Different-Phenotype (%): 100%
  Total Cell Count: 116
[4]
  Population Apoptotic (%): 73%
  Population Fragmented Nuclei (%): 24%
  Population Healthy Nuclei (%): 13%
  Population Hoechst High Intensity Objects (%): 33%
  Population Membrane Permeable-Phenotype (%): 58%
  Population Mitochondria Different-Phenotype (%): 66%
  Population Mitotic Cells (%): 26%
  Population Normal (%): 66%
  Population Pyknosed Nuclei (%): 61%
  Population Tubulin-Different-Phenotype (%): 66%
  Total Cell Count: 70
[5]
  Population Apoptotic (%): 46%
  Population Fragmented Nuclei (%): 11%
  Population Healthy Nuclei (%): 64%
  Population Hoechst High Intensity Objects (%): 9%
  Population Membrane Permeable-Phenotype (%): 10%
  Population Mitochondria Different-Phenotype (%): 64%
  Population Mitotic Cells (%): 53%
  Population Normal (%): 90%
  Population Pyknosed Nuclei (%): 23%
  Population Tubulin-Different-Phenotype (%): 55%
  Total Cell Count: 174
[6]
  Population Apoptotic (%): 50%
  Population Fragmented Nuclei (%): 16%
  Population Healthy Nuclei (%): 63%
  Population Hoechst High Intensity Objects (%): 6%
  Population Membrane Permeable-Phenotype (%): 13%
  Population Mitochondria Different-Phenotype (%): 68%
  Population Mitotic Cells (%): 50%
  Population Normal (%): 93%
  Population Pyknosed Nuclei (%): 19%
  Population Tubulin-Different-Phenotype (%): 51%
  Total Cell Count: 58
[7]
  Population Apoptotic (%): 93%
  Population Fragmented Nuclei (%): 47%
  Population Healthy Nuclei (%): 3%
  Population Hoechst High Intensity Objects (%): 10%
  Population Membrane Permeable-Phenotype (%): 100%
  Population Mitochondria Different-Phenotype (%): 100%
  Population Mitotic Cells (%): 6%
  Population Normal (%): 89%
  Population Pyknosed Nuclei (%): 48%
  Population Tubulin-Different-Phenotype (%): 100%
  Total Cell Count: 120
[8]
  Population Apoptotic (%): 76%
  Population Fragmented Nuclei (%): 16%
  Population Healthy Nuclei (%): 23%
  Population Hoechst High Intensity Objects (%): 48%
  Population Membrane Permeable-Phenotype (%): 80%
  Population Mitochondria Different-Phenotype (%): 80%
  Population Mitotic Cells (%): 23%
  Population Normal (%): 51%
  Population Pyknosed Nuclei (%): 60%
  Population Tubulin-Different-Phenotype (%): 80%
  Total Cell Count: 76
[9]
  Population Apoptotic (%): 54%
  Population Fragmented Nuclei (%): 21%
  Population Healthy Nuclei (%): 60%
  Population Hoechst High Intensity Objects (%): 6%
  Population Membrane Permeable-Phenotype (%): 11%
  Population Mitochondria Different-Phenotype (%): 50%
  Population Mitotic Cells (%): 45%
  Population Normal (%): 93%
  Population Pyknosed Nuclei (%): 18%
  Population Tubulin-Different-Phenotype (%): 49%
  Total Cell Count: 163
[10]
  Population Apoptotic (%): 50%
  Population Fragmented Nuclei (%): 14%
  Population Healthy Nuclei (%): 70%
  Population Hoechst High Intensity Objects (%): 4%
  Population Membrane Permeable-Phenotype (%): 24%
  Population Mitochondria Different-Phenotype (%): 54%
  Population Mitotic Cells (%): 50%
  Population Normal (%): 95%
  Population Pyknosed Nuclei (%): 14%
  Population Tubulin-Different-Phenotype (%): 50%
  Total Cell Count: 51
[11]
  Population Apoptotic (%): 96%
  Population Fragmented Nuclei (%): 52%
  Population Healthy Nuclei (%): 2%
  Population Hoechst High Intensity Objects (%): 20%
  Population Membrane Permeable-Phenotype (%): 100%
  Population Mitochondria Different-Phenotype (%): 100%
  Population Mitotic Cells (%): 3%
  Population Normal (%): 80%
  Population Pyknosed Nuclei (%): 45%
  Population Tubulin-Different-Phenotype (%): 100%
  Total Cell Count: 142
[12]
  Population Apoptotic (%): 47%
  Population Fragmented Nuclei (%): 22%
  Population Healthy Nuclei (%): 45%
  Population Hoechst High Intensity Objects (%): 50%
  Population Membrane Permeable-Phenotype (%): 89%
  Population Mitochondria Different-Phenotype (%): 89%
  Population Mitotic Cells (%): 52%
  Population Normal (%): 50%
  Population Pyknosed Nuclei (%): 31%
  Population Tubulin-Different-Phenotype (%): 89%
  Total Cell Count: 85
